Activity calls are given as the source filed them. No cut-off for these calls is given here.
Key:
[1] = Displacement of [125I]angiotensin 2 from AT1 receptor in rat liver membrane after 2 hrs by gamma counting; type: cell membranes
How it was run: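 Rat liver membranes (5 mg original tissue) were incubated with 0.03 nM [125I]Ang II and varied test-compound concentrations. Incubation was 2 h at 25 °C. Bound and free label were separated by filtration on PEI-soaked GF/B filters and bound label was gamma counted. Nonspecific binding was taken with 1 µM Ang II.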

[2] = biological target: T1, Angiotensin type II receptor (Sus scrofa, UniProt Q2XUH7); experiment: Displacement of [125I]angiotensin 2 from AT2 receptor in pig uterus membrane after 1.5 hrs by gamma counting; type: cell membranes
T1 sequence (Q2XUH7 whole entry): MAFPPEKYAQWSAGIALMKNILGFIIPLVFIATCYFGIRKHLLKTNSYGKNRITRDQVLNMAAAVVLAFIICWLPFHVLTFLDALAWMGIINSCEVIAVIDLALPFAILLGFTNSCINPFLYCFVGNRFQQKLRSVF

[3] = biological target: T2, CYP2C9 (Homo sapiens, UniProt P11712); experiment: Inhibition of human recombinant CYP2C9 at 10 uM by spectrofluorimetry; type: ADME
How it was run: (§1)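 Compounds were tested at 10 µM in duplicate in a spectrofluorometric assay, with 0.25% final methanol and 0.25% final acetonitrile. Fluorescence at t = 0 was subtracted from fluorescence after incubation. Signal was compared with solvent-vehicle controls, and percent of control activity was reported as percent inhibition.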

[4] = biological target: T3, CYP3A4 (Homo sapiens, UniProt P08684); experiment: Inhibition of human recombinant CYP3A4 at 10 uM by spectrofluorimetry; type: ADME; how it was run: as §1
[5] = biological target: CYP2C19 (Homo sapiens, UniProt P33261); experiment: Inhibition of human recombinant CYP2C19 at 10 uM by spectrofluorimetry; type: ADME; how it was run: as §1
[6] = biological target: CYP3A5 (Homo sapiens, UniProt P20815); experiment: Inhibition of human recombinant CYP3A5 at 10 uM by spectrofluorimetry; type: ADME; how it was run: as §1
[7] = Displacement of [125I]angiotensin 2 from rat AT1 receptor expressed in african green monkey COS7 cells after 24 hrs; type: cell-based; conditions: cos-7
[8] = biological target: T4, CYP2B6 (Homo sapiens, UniProt P20813); experiment: Inhibition of human recombinant CYP2B6 at 10 uM by spectrofluorimetry; type: ADME; how it was run: as §1
T4 sequence (P20813 whole entry): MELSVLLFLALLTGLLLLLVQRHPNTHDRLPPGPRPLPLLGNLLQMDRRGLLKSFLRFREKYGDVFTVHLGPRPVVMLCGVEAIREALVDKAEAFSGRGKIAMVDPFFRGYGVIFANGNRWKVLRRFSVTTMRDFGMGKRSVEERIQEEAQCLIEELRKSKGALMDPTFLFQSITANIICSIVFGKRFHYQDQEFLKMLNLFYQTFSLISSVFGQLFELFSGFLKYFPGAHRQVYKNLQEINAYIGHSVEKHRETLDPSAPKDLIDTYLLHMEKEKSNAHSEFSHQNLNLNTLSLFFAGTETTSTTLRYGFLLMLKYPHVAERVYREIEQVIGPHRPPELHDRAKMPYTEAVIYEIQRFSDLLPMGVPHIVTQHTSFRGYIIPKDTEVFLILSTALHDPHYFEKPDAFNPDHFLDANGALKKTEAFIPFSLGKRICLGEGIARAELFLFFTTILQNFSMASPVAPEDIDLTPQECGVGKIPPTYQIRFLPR

[9] = biological target: T2, CYP2C9; experiment: Inhibition of CYP2C9 at 10 uM; type: ADME; how it was run: as §1
[10] = biological target: T3, CYP3A4; experiment: Inhibition of CYP3A4 at 10 uM; type: ADME; how it was run: as §1
[11] = biological target: T5, CYP1A2 (Homo sapiens, UniProt P05177); experiment: Inhibition of human recombinant CYP1A2 at 10 uM by spectrofluorimetry; type: ADME; how it was run: as §1
T5 sequence (P05177 whole entry): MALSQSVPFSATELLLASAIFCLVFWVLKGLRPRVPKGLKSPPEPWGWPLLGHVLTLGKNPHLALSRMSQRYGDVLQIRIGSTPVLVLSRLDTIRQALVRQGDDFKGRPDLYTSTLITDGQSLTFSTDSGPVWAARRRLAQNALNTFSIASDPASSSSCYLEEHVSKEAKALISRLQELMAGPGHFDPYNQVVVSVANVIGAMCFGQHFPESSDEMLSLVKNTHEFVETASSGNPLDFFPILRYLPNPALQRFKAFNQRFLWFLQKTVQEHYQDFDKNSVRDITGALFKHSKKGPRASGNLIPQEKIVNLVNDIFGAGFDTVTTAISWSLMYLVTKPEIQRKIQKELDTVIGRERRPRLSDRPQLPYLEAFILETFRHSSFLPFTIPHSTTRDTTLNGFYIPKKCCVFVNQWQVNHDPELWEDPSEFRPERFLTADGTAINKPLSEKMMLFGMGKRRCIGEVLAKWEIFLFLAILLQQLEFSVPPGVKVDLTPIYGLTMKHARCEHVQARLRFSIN

[12] = biological target: CYP2E1 (Homo sapiens, UniProt P05181); experiment: Inhibition of human recombinant CYP2E1 at 10 uM by spectrofluorimetry; type: ADME; how it was run: as §1
[13] = system: NG108-15; experiment: Agonist activity at AT2 receptor in rat/mouse hybrid NG108-15 cells assessed as induction of neurite growth at 0.1 nM after 3 days by phase contrast microscopy; type: functional, cell-based
How it was run: (§2)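 NG108-15 cells (passage 7–30) were grown in DMEM with 10% FBS, HAT and gentamycin at 37 °C in 7% CO2. Cells were stimulated once daily for three days, starting 24 h after plating. When used, PD123,319 (1 µM) was added 30 min before agonist. After 3 days, cells were scored from phase-contrast micrographs: positive meant at least one neurite longer than the cell body, expressed as % of total cells. At least 140 cells were counted in three independent experiments.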

[14] = system: NG108-15; experiment: Agonist activity at AT2 receptor in rat/mouse hybrid NG108-15 cells assessed as induction of neurite growth at 0.1 nM after 3 days by phase contrast microscopy in presence of 1 uM AT2 receptor antagonist PD-123319; type: functional, cell-based; how it was run: as §2
[15] = system: NG108-15; experiment: Cytotoxicity against rat/mouse hybrid NG108-15 cells up to 1 uM; type: cell-based
How it was run: (§3)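 NG108-15 cells were cultured for three days with test compound at 1 pM to 1 µM. Cell death was then judged by phase-contrast microscopy.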

[16] = system: NG108-15; experiment: Cytotoxicity against rat/mouse hybrid NG108-15 cells at 1 uM; type: cell-based; conditions: ng108-15, 1 µM; how it was run: as §3
[17] = system: NG108-15; experiment: Agonist activity at AT2 receptor in rat/mouse hybrid NG108-15 cells assessed as induction of neurite growth at 100 nM after 3 days by phase contrast microscopy; type: functional, cell-based; conditions: 0.1 nM, in the assay text read “at 0.1 nM” for “at 100 nM”; how it was run: as §2

T2 sequence (P11712 whole entry): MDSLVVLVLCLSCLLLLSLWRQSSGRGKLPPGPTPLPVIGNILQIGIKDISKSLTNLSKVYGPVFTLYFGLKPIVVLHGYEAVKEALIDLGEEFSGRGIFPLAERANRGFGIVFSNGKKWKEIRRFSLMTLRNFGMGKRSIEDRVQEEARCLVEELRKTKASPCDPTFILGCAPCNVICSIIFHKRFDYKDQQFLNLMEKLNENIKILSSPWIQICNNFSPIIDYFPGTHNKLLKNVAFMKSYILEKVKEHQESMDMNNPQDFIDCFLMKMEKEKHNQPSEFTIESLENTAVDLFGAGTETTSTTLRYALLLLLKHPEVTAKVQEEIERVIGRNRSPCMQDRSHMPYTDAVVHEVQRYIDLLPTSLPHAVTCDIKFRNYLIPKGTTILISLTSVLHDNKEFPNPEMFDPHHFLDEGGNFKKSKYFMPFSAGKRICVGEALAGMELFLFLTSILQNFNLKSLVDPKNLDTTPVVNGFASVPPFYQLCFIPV
Sequence of CYP3A5 (P20815 whole entry): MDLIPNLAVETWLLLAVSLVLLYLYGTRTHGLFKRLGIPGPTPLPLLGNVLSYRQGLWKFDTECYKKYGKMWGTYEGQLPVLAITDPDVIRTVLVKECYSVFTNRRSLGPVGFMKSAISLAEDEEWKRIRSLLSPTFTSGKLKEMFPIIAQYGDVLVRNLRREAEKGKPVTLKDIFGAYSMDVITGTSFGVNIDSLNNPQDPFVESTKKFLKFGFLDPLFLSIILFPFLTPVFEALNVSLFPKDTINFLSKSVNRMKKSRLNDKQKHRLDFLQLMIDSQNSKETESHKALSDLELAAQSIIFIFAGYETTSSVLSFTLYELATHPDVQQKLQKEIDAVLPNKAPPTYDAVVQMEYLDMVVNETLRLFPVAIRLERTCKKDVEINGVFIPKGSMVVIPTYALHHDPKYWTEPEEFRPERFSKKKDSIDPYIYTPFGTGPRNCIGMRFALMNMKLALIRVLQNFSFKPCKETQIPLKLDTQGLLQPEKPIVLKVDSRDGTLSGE
T3 sequence (P08684 whole entry): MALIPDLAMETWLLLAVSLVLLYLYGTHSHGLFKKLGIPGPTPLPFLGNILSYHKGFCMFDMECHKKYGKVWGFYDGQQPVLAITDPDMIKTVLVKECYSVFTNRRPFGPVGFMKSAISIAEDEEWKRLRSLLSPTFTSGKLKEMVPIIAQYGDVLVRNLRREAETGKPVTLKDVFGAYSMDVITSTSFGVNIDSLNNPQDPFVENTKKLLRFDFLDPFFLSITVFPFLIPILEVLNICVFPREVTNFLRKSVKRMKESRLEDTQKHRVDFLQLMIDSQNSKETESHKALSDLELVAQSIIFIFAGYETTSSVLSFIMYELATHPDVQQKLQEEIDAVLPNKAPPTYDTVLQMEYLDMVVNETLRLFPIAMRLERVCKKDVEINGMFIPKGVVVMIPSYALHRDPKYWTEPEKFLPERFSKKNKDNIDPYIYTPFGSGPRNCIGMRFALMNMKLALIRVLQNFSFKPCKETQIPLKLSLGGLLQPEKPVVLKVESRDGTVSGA
Sequence of CYP2C19 (P33261 whole entry): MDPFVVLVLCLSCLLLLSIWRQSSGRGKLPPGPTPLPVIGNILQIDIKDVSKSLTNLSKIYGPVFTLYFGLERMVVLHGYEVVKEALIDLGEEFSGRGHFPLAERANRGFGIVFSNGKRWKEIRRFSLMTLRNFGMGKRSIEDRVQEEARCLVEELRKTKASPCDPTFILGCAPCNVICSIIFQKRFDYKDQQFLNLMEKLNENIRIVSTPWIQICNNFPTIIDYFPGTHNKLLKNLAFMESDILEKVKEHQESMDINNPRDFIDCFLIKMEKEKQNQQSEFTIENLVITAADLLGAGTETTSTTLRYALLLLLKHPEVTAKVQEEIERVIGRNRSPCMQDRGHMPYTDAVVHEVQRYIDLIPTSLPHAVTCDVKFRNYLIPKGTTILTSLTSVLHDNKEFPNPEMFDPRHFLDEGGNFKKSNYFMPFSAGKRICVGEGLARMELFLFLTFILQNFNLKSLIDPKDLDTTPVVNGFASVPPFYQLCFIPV
Sequence of CYP2E1 (P05181 whole entry): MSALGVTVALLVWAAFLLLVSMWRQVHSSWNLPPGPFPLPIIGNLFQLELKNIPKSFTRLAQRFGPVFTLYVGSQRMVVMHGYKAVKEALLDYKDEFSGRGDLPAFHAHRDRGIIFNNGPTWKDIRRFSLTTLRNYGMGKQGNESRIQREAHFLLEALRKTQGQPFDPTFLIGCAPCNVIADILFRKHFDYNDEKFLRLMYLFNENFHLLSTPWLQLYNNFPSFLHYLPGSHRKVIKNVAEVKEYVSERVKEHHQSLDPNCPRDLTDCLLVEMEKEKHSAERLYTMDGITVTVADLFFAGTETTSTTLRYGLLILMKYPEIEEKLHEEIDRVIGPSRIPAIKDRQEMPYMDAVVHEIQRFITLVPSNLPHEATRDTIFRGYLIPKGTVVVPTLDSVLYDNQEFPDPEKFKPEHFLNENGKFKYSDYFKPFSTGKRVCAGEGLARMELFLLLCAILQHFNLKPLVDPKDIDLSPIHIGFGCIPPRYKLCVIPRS

Ki [1] [nM]	Ki [2] [nM]	inhibition at 10 µM [3] [%]	inhibition at 10 µM [4] [%]	SMILES	other results
> 10000	18.8			CCCCOC(=O)NS(=O)(=O)c1sc(CC(C)C)cc1-c1ccc(C(=O)c2cccs2)cc1	
> 10000	16.5	24	20	CCCCOC(=O)NS(=O)(=O)c1sc(CC(C)C)cc1-c1ccc(CN2CCN(C)C2=O)cc1	
> 10000	280			CCCCOC(=O)NS(=O)(=O)c1sc(CC(C)C)cc1-c1ccc(CN2CCSC2)cc1	
> 10000	3.2	86	70	CCCCOC(=O)NS(=O)(=O)c1sc(CC(C)C)cc1-c1ccc(Cc2nccs2)cc1	
> 10000	328			CCCCOC(=O)NS(=O)(=O)c1sc(CC(C)C)cc1-c1ccc(Cc2nnc(C(F)(F)F)o2)cc1	
> 10000	9.5	56	33	CCCCOC(=O)NS(=O)(=O)c1sc(CC(C)C)cc1-c1ccc(Cn2ccc(C(F)(F)F)n2)cc1	
> 10000	68.6	40	25	CCCCOC(=O)NS(=O)(=O)c1sc(CC(C)C)cc1-c1ccc(CN2C(=O)CN(C)C2=O)cc1	
> 10000	7.3	31	71	CCCCOC(=O)NS(=O)(=O)c1sc(CC(C)C)cc1-c1ccc(Cn2cnc(C(F)(F)F)c2)cc1	
> 10000	280			CCCCOC(=O)NS(=O)(=O)c1sc(CC(C)C)cc1-c1ccc(CN2CCOCC2)cc1	
> 10000	2.3	23	16	CCCCOC(=O)NS(=O)(=O)c1sc(CC(C)C)cc1-c1ccc(Cn2cccn2)cc1	inhibition at 10 µM [8]: 29%; inhibition at 10 µM [5]: 12%; inhibition at 10 µM [6]: 20%
> 10000		94	82	CCCCOC(=O)NS(=O)(=O)c1sc(CC(C)C)cc1-c1ccc(Cn2ccnc2)cc1 [BULOXIBUTID]	inhibition at 10 µM [9]: 94%; inhibition at 10 µM [10]: 82%; inhibition at 10 µM [11]: 63%; inhibition at 10 µM [8]: 40%; inhibition at 10 µM [5]: 67%
> 10000	108			CCCCOC(=O)NS(=O)(=O)c1sc(CC(C)C)cc1-c1ccc(Cn2cnccc2=O)cc1	
> 10000	17.6	37	44	CCCCOC(=O)NS(=O)(=O)c1sc(CC(C)C)cc1-c1ccc(Cn2cnc(C)c2)cc1	
12.1				CCCCc1nc(Cl)c(CO)n1Cc1ccc(-c2ccccc2-c2nnn[nH]2)cc1 [LOSARTAN]	
> 10000	18.6	92	16	CCCCOC(=O)NS(=O)(=O)c1sc(CC(C)C)cc1-c1ccc(C(=O)c2nccs2)cc1	

Continued, compound first:

SMILES	Ki [1] [nM]	Ki [2] [nM]	inhibition at 10 µM [3] [%]	inhibition at 10 µM [4] [%]	other results
Cc1cc(Cn2cnc3c2C[C@@H](C(=O)O)N(C(=O)C(c2ccccc2)c2ccccc2)C3)ccc1N(C)C	> 10000				
CCCCOC(=O)NS(=O)(=O)c1sc(CC(C)C)cc1-c1ccc(Cc2ccsc2)cc1	> 10000	175			
CCCCOC(=O)NS(=O)(=O)c1sc(CC(C)C)cc1-c1ccc(CN2C(=O)CCC2=O)cc1	> 10000	> 10000			
CCCCOC(=O)NS(=O)(=O)c1sc(CC(C)C)cc1-c1ccc(C(=O)c2nccn2C)cc1	> 10000	2.9	38	14	inhibition at 10 µM [5]: 6%; inhibition at 10 µM [6]: 17%
CCCCOC(=O)NS(=O)(=O)c1sc(CC(C)C)cc1-c1ccc(C(=O)c2ccnn2C)cc1	> 10000	3.4			
CCCCOC(=O)NS(=O)(=O)c1sc(CC(C)C)cc1-c1ccc(CN2CCC(=O)CC2)cc1	> 10000	16.1	71	51	
CCCCOC(=O)NS(=O)(=O)c1sc(CC(C)C)cc1-c1ccc(Cc2ncco2)cc1	> 10000	3.9	83	57	
CCCCOC(=O)NS(=O)(=O)c1sc(CC(C)C)cc1-c1ccc(Cn2ncnn2)cc1	> 10000	16			
CCCCOC(=O)NS(=O)(=O)c1sc(CC(C)C)cc1-c1ccc(Cn2cnnn2)cc1	> 10000	49			
CCCCOC(=O)NS(=O)(=O)c1sc(CC(C)C)cc1-c1ccc(Cn2c(CC)nc3c(C)cc(C)nc32)cc1					IC50 [7]: 1.1 nM
CCCCOC(=O)NS(=O)(=O)c1sc(CC(C)C)cc1-c1ccc(CN2C(=O)N(C)C(C)(C)C2=O)cc1	> 10000	3.6	38	20	
CCCCOC(=O)NS(=O)(=O)c1sc(CC(C)C)cc1-c1ccc(CN2CCCC2=O)cc1	> 10000	3.5	24	28	inhibition at 10 µM [8]: 33%; inhibition at 10 µM [5]: 25%; inhibition at 10 µM [12]: 5%; inhibition at 10 µM [6]: 25%; Activity [13]: Active; Activity [14]: inactive; Activity [15]: Non-toxic; Activity [16]: Toxic; Activity [17]: Active
CCCCOC(=O)NS(=O)(=O)c1sc(CC(C)C)cc1-c1ccc(C(=O)c2ncco2)cc1	> 10000	13.8	75	36	
